Measured values reported in ChEMBL document CHEMBL2163204, “Synthesis and nicotinic acetylcholine receptor in vitro and in vivo pharmacological properties of 2'-fluoro-3'-(substituted phenyl)deschloroepibatidine analogues of 2'-fluoro-3'-(4-nitrophenyl)deschloroepibatidine” (J Med Chem, 2012).

What was measured:
[1] = biological target: T1, Neuronal acetylcholine receptor; alpha4/beta2 (Rattus norvegicus) (UniProt P09483+P12390); assay: Agonist activity at rat alpha4beta2 nAChR expressed in Xenopus laevis oocytes at 100 uM after 2 to 6 days by two electrode voltage clamp assay relative to acetylcholine; type: functional, cell-based; conditions: Oocyte
[2] = biological target: T2, Neuronal acetylcholine receptor; alpha3/beta4 (Rattus norvegicus) (UniProt P04757+P12392); assay: Agonist activity at rat alpha3beta4 nAChR expressed in Xenopus laevis oocytes at 100 uM after 2 to 6 days by two electrode voltage clamp assay relative to acetylcholine; type: functional, cell-based; conditions: Oocyte
How it was run: (§1)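 Two-electrode voltage clamp on Xenopus oocytes injected with rat subunit cRNA (α3β4 at 1:1 molar ratio), incubated at 19 °C in modified Barth's saline (pH 7.6). Oocytes perfused with ND96 (pH 7.5) at 20–25 °C. 100 µM compound applied for 15 s (α3β4) or 5 s (α7), 3-min washes. Response compared with the mean of three preceding ACh applications and expressed as % of maximal ACh response.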

[3] = biological target: Neuronal acetylcholine receptor subunit alpha-7 (Rattus norvegicus) (UniProt Q05941); assay: Agonist activity at rat alpha7 nAChR expressed in Xenopus laevis oocytes at 100 uM after 2 to 6 days by two electrode voltage clamp assay relative to acetylcholine; type: functional, cell-based; conditions: Oocyte; how it was run: as §1
[4] = test system: Mus musculus; assay: Antinociception activity in sc dosed mouse assessed as reaction time taken for jumping or licking paws after 5 mins by hot plate method
[5] = test system: Mus musculus; assay: Effect on spontaneous locomotor activity in sc dosed mouse after 5 mins by photocell based method; type: functional
How it was run: (§2)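 Mice put into photocell activity cages 5 min after s.c. saline or compound. Beam interruptions counted over the next 10 min.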

[6] = test system: Mus musculus; assay: Effect on hypothermia in sc dosed mouse assessed as variation in rectal temperature measured after 30 mins by thermister probe based method; type: functional; conditions: 0.5 h
How it was run: (§3)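 Rectal temperature measured by thermistor probe inserted 24 mm, before and 30 min after s.c. saline or compound. Change computed for each mouse. Room temperature 21–24 °C.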

[7] = test system: Mus musculus; assay: Antinociception activity in sc dosed mouse after 5 mins by tail-flick method
[8] = biological target: T2, Neuronal acetylcholine receptor; alpha3/beta4 (Rattus norvegicus); assay: Antagonist activity at rat alpha3beta4 nAChR expressed in Xenopus laevis oocytes assessed as inhibition of acetylcholine-induced response at 100 uM after 2 to 6 days by two electrode voltage clamp assay; type: functional, cell-based; conditions: Oocyte
How it was run: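 Xenopus oocytes expressing rat nAChRs (α4β2 and α3β4 subunits injected at 1:1), recorded by two-electrode voltage clamp in ND96 (pH 7.5) at 20–25 °C. […] Current compared with the mean of three preceding ACh-alone responses and given as % remaining.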

[9] = biological target: T3, Neuronal acetylcholine receptor subunit alpha-7 (Rattus norvegicus, UniProt Q05941); assay: Displacement of [125I]iodoMLA from rat cerebral cortex alpha7 nAChR at 50 nM incubated for 2 hrs by microplate scintillation assay; type: tissue-based
How it was run: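 Rat cerebral cortex membranes (3 mg wet weight) in Tris assay buffer pH 7.4. Run in triplicate, 2 h on ice. Nonspecific binding with 300 µM (–)-nicotine. Filtered onto BSA-presoaked GF/B and counted by microplate scintillation.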

[10] = biological target: T3, Neuronal acetylcholine receptor subunit alpha-7; assay: Antagonist activity at rat alpha7 nAChR expressed in Xenopus laevis oocytes assessed as inhibition of acetylcholine-induced response after 2 to 6 days by two electrode voltage clamp assay; type: functional, cell-based, Oocyte
[11] = Displacement of [3H]epibatidine from rat cerebral cortex alpha4beta2* nAChR incubated for 4 hrs by liquid scintillation assay; type: tissue-based
How it was run: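 Washed rat cerebral cortex membranes (3 mg wet weight) in 50 mM Tris pH 7.4 with 120 mM NaCl, 5 mM KCl, 2 mM CaCl2, 1 mM MgCl2. 4 h at room temperature. Nonspecific binding with 300 µM (–)-nicotine. Filtration on PEI-soaked GF/B. Ki from IC50 by Cheng–Prusoff.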

[12] = test system: Mus musculus; assay: Effect on hypothermia in mouse assessed as variation in rectal temperature at 10 mg/kg, sc measured after 30 mins by thermister probe based method; type: functional; conditions: route subcutaneous; how it was run: as §3
[13] = test system: Mus musculus; assay: Antagonist activity in sc dosed mouse assessed as inhibition of nicotine-induced antinociception after 5 mins by hot plate method; type: functional
[14] = test system: Mus musculus; assay: Antinociception activity in mouse assessed as reaction time taken for jumping or licking paws at 10 mg/kg, sc after 5 mins by hot plate method; type: functional; conditions: route subcutaneous
How it was run: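 Mice placed on a 55 °C hot plate; latency is time to jump or paw-lick. Two baseline latencies taken at least 10 min apart. Tested 5 min after s.c. dosing. %MPE computed with a 40 s maximum. Eight mice per dose.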

[15] = biological target: Neuronal acetylcholine receptor subunit alpha-7 (Rattus norvegicus) (UniProt Q05941); assay: Antagonist activity at rat alpha7 nAChR expressed in Xenopus laevis oocytes assessed as inhibition of acetylcholine-induced response at 100 uM after 2 to 6 days by two electrode voltage clamp assay; type: functional, cell-based; conditions: Oocyte
[16] = biological target: T1, Neuronal acetylcholine receptor; alpha4/beta2 (Rattus norvegicus); assay: Antagonist activity at rat alpha4beta2 nAChR expressed in Xenopus laevis oocytes assessed as inhibition of acetylcholine-induced response at 100 uM after 2 to 6 days by two electrode voltage clamp assay; type: functional, cell-based; conditions: Oocyte
How it was run: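 Xenopus oocytes expressing rat nAChRs (α4β2 and α3β4 subunits injected at 1:1), recorded by two-electrode voltage clamp in ND96 (pH 7.5) at 20–25 °C. Current compared with the mean of three preceding ACh-alone responses and given as % remaining.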

[17] = test system: Mus musculus; assay: Effect on spontaneous locomotor activity in mouse at 10 mg/kg, sc after 5 mins by photocell based method; type: functional; conditions: route subcutaneous; how it was run: as §2
[18] = biological target: Neuronal acetylcholine receptor; alpha3/beta4 (Rattus norvegicus, UniProt P04757+P12392); assay: Antagonist activity at rat alpha3beta4 nAChR expressed in Xenopus laevis oocytes assessed as inhibition of acetylcholine-induced response after 2 to 6 days by two electrode voltage clamp assay; type: functional, cell-based, Oocyte
[19] = biological target: Neuronal acetylcholine receptor; alpha4/beta2 (Rattus norvegicus, UniProt P09483+P12390); assay: Antagonist activity at rat alpha4beta2 nAChR expressed in Xenopus laevis oocytes assessed as inhibition of acetylcholine-induced response after 2 to 6 days by two electrode voltage clamp assay; type: functional, cell-based, Oocyte
[20] = test system: Mus musculus; assay: Antinociception activity in mouse at 10 mg/kg, sc after 5 mins by tail-flick method; type: functional; conditions: route subcutaneous
How it was run: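 Mouse tail-flick: baseline latency 2–4 s, 10 s cutoff, tested 5 min after s.c. injection. %MPE = (test−control)/(10−control)×100. Eight to twelve mice per dose.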

[21] = test system: Mus musculus; assay: Antagonist activity in sc dosed mouse assessed as inhibition of nicotine-induced antinociception after 5 mins by tail flick method; type: functional
[22] = test system: Mus musculus; assay: Antagonist activity in mouse assessed as inhibition of nicotine-induced antinociception at 10000 ug/kg, sc after 5 mins by hot plate method; type: functional
[23] = test system: Mus musculus; assay: Antagonist activity in mouse assessed as inhibition of nicotine-induced antinociception at 2000 ug/kg, sc after 5 mins by hot plate method; type: functional

Sequence of Neuronal acetylcholine receptor subunit alpha-7 (Rattus norvegicus) (Q05941 whole entry): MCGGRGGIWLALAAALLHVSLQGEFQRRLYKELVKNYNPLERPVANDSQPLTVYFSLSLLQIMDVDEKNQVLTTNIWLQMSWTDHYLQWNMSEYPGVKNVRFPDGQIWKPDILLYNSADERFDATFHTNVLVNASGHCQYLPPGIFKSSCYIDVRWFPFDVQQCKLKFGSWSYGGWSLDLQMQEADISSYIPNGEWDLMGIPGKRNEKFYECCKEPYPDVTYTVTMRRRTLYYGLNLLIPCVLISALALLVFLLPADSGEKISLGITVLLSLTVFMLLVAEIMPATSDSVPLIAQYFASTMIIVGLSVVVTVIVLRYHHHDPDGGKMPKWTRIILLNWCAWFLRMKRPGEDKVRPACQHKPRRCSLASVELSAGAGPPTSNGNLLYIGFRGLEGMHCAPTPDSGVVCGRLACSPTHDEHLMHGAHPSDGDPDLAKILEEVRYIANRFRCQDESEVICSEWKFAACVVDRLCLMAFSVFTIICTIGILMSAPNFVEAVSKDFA
T3 sequence (Q05941 whole entry): as above
Sequence of Neuronal acetylcholine receptor; alpha3/beta4 (P04757 whole entry): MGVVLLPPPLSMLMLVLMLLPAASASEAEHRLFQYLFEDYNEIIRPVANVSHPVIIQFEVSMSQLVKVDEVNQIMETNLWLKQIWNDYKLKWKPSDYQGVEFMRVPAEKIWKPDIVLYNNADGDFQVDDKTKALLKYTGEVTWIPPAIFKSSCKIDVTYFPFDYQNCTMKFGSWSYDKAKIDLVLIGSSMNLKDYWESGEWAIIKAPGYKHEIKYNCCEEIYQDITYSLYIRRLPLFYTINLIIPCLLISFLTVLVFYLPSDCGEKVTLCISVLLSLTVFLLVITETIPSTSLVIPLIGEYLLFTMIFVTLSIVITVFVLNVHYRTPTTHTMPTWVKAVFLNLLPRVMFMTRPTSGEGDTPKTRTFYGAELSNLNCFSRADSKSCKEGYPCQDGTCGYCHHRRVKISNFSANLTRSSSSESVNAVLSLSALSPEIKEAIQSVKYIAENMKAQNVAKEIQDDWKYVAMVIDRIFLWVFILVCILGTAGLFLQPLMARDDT
Sequence of Neuronal acetylcholine receptor; alpha3/beta4 (P12392 whole entry): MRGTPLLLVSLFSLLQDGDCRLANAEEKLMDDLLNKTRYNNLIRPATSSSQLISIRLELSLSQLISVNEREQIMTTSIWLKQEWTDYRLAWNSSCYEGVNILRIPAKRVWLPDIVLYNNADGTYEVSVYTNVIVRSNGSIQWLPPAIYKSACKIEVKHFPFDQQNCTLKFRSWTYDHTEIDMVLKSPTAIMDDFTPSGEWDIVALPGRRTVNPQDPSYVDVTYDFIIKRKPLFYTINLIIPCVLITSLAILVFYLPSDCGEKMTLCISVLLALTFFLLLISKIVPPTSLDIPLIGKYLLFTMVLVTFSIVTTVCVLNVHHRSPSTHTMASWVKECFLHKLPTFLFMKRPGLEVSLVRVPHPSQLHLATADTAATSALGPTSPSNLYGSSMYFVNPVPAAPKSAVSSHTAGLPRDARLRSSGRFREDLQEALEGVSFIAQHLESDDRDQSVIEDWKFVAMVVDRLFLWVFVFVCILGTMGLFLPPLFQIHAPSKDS
Sequence of Neuronal acetylcholine receptor; alpha4/beta2 (P09483 whole entry): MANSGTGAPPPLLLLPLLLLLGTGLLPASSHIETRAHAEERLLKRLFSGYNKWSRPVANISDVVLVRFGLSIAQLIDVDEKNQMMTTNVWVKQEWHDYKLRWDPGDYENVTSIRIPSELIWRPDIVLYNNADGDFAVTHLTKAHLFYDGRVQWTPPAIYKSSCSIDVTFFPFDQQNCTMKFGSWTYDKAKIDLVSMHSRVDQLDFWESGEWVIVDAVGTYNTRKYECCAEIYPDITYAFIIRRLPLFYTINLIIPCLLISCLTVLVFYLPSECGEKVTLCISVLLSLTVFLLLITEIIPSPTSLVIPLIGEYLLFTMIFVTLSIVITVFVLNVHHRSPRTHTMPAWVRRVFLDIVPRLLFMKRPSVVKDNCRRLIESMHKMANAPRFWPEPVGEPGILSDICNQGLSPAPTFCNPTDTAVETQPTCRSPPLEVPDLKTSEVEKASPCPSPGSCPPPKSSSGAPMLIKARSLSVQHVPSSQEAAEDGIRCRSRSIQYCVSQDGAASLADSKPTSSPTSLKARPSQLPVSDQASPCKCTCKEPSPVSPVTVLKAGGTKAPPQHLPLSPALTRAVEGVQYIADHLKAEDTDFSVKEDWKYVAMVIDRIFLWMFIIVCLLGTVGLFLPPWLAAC
Sequence of Neuronal acetylcholine receptor; alpha4/beta2 (P12390 whole entry): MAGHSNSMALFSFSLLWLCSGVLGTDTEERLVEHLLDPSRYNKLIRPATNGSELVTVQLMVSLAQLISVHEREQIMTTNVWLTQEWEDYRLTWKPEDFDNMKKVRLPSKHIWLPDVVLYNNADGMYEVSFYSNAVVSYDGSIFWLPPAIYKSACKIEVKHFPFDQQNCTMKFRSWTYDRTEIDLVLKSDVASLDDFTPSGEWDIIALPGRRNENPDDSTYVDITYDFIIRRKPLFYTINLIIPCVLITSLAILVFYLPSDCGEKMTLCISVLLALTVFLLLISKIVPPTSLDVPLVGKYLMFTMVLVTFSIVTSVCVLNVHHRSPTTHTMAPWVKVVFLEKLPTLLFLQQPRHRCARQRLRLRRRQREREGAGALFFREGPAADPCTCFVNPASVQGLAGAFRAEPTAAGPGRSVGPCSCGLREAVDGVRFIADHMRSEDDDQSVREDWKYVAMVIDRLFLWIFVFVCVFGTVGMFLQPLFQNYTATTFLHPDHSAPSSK

Structure (SMILES)	%max [1]	%max [2]	%max [3]	ED50 [5]	ED50 [6]	inhibition [8]	Ki [9]	IC50 [10]	Ki [11]	Activity [12]	AD50 [13]	Activity [14]	inhibition [15]	inhibition [16]	Activity [17]	IC50 [18]	IC50 [19]	Activity [20]	AD50 [21]	further results
Clc1ccc([C@H]2CC3CCC2N3)cn1 (mixture of isomers)	131%	97%	150%	0.001 mg/kg	0.004 mg/kg															ED50 [4]: 0.004 mg/kg; ED50 [7]: 0.006 mg/kg
Fc1ncc(C2CC3CCC2N3)cc1-c1ccc(C(F)(F)F)cc1 (racemic)	0%	0%	4%			4%	> 2000 nM	4000 nM	0.44 nM	0%	6 mg/kg	6%	3%	8%	5%	5000 nM	6000 nM			
CS(=O)(=O)c1ccc(-c2cc(C3CC4CCC3N4)cnc2F)cc1 (racemic)	0%	0%	3%			25%			0.17 nM	1%	2.6 mg/kg	1%	33%		12%	11000 nM	2800 nM	6%	0.018 mg/kg	
NS(=O)(=O)c1ccc(-c2cc(C3CC4CCC3N4)cnc2F)cc1 (racemic)	0%	0%	1.8%			5%	> 2000 nM		0.94 nM	0%	1 mg/kg	19%	18%	4%	5%				0.0009 mg/kg	
O=S(=O)(c1ccc(-c2cc(C3CC4CCC3N4)cnc2F)cc1)C(F)(F)F (racemic)	0%	1.9%	1.8%	4.2 mg/kg		15%	> 2000 nM		0.03 nM	0%			42%	7%				3%	1.6 mg/kg	inhibition in vivo at 10 mg/kg [22]: 50%
NC(=O)c1ccc(-c2cc(C3CC4CCC3N4)cnc2F)cc1 (racemic)	3.5%	8%	17%		4.2 mg/kg	36%	1870 nM	35000 nM	0.12 nM			60%	54%	6%		35000 nM	1500 nM	16%	0.009 mg/kg	inhibition in vivo at 2 mg/kg [23]: 1%
O=[N+]([O-])c1ccc(-c2cc(C3CC4CCC3N4)cnc2F)cc1 (racemic)	0%	4%	6%	0.22 mg/kg	0.21 mg/kg	9%	> 2000 nM	32000 nM	0.009 nM		0.12 mg/kg		55%	6%		7900 nM	3200 nM	5%	0.003 mg/kg	
N#Cc1ccc(-c2cc(C3CC4CCC3N4)cnc2F)cc1 (racemic)	0%	6%	3%			17%	> 2000 nM	98000 nM	0.19 nM	0%		18%	49%	8%	0%	7000 nM	11000 nM	4%		inhibition in vivo at 10 mg/kg [22]: 24%
c1cnc2cc3c(cc2n1)[C@@H]1CNC[C@H]3C1 [VARENICLINE]	13%	66%	74%	2.1 mg/kg	2.8 mg/kg						0.47 mg/kg	10%		38%				11%	0.0002 mg/kg	
